# Laboratory results taken from PubChem BioAssay AID809 (SRMLSC, 2007).
# The source made the active and inactive calls.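 The calls were made as follows: active = EC50 for reversing nicotinamide-shortened yeast lifespan at or below a set limit; inactive = EC50 above that limit.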
# System: S. cerevisiae DeaD BB579, nicotinamide rescue growth, OD615 48 h
# Assay: rescue of nicotinamide-suppressed growth of yeast BB579, dose response, yeast lifespan extension project, S. cerevisiae (AID 809)
# In short: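 Assay system: Saccharomyces cerevisiae DeaD strain BB579, log-phase cells; Medium: CSMM-D glucose restrictive medium; Dosing: compounds from 0.078 to 10 µM final, 0.5% DMSO; Times: 4 h pre-incubation, 48 h exposure at 30 °C; Technique: optical density at 615 nm (absorbance); Evaluation: culture saturation density reflecting mother-cell replicative lifespan.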
row,SMILES,EC50
1,C=CCn1c(-c2ccc(OC)cc2)csc1=Nc1c(C)n(C)n(-c2ccccc2)c1=O,> 10 µM (inactive)
2,COc1ccccc1C(=O)Oc1ccc2c(c1)O/C(=C\c1ccncc1)C2=O,> 10 µM (inactive)
3,O=C(c1ccc(F)cc1)C(CN1CCOCC1)c1ccccc1 (stereo not drawn),1.12 µM
4,CCC(=O)Nc1ccccc1Sc1ncnc2scc(-c3ccccc3)c12,> 10 µM (inactive)
5,CCCCC(c1nnnn1CC1CCCO1)N1CCN(c2nc3ccccc3s2)CC1 (stereo not drawn),> 10 µM (inactive)
6,CCCCOC(=O)CSc1nc2c(c(=O)[nH]c(=O)n2C)n1C/C=C(\C)Cl,> 10 µM (inactive)
7,CCCCSc1nc(O)c(C2OC(=O)c3c2ccc(OC)c3OC)c(=O)n1C (stereo not drawn),5.79 µM
8,O=C1ON=C(c2ccccc2)/C1=C/c1ccc(-c2ccccc2[N+](=O)[O-])o1,3.82 µM
9,CC(=O)Nc1c(O)nc(SCc2ccccc2C#N)[nH]c1=O,> 10 µM (inactive)
10,Oc1ccc(Br)cc1C=Nc1ccc2[nH]ncc2c1,> 10 µM (inactive)
11,O=C1Nc2cc(Cl)c(Cl)cc2N(O)N1c1cc(Cl)cc(Cl)c1,> 10 µM (inactive)
12,CC(C)(C)C(=O)Cn1c(=N)n(Cc2ccccc2)c2ccccc21,9.33 µM
13,CCCCC(=Nc1ccccc1OC)C1=C(O)CC(c2ccccc2)CC1=O (stereo not drawn),4.5 µM
14,O=c1c(-c2ccc(Cl)cc2)[n+]([O-])c2ccccc2n1OCc1ccccn1,> 10 µM (inactive)
15,O=C(O)c1ccc(O)c(N2C(=O)Nc3ccccc3N2O)c1,> 10 µM (inactive)
16,Cc1ccc(C(=O)C2C(=O)c3ccccc3C2=O)cc1,3.68 µM
17,CCOc1ccccc1/C=c1\sc2ncnn2c1=O,7.17 µM
18,CCN1C(=O)/C(=C/N(C(C)=O)c2ccccc2)N(c2ccccc2)C1=S,> 10 µM (inactive)
19,COc1ccc(C(C)NC(=O)c2ccccc2)cc1 (stereo not drawn),> 10 µM (inactive)
20,O=C(Nc1scc(-c2cccs2)c1C(=O)O)c1cccs1,6.7 µM
21,Cc1ccc(Oc2nc3ccccc3n3c(C)nnc23)c(C)c1,> 10 µM (inactive)
22,O=C1c2ccccc2C(Nc2ccc3c(c2)OCCO3)N1c1ccccn1 (stereo not drawn),> 10 µM (inactive)
23,CCCCn1c(NS(=O)(=O)c2ccc(C)cc2)c(C(=O)OCC)c2nc3ccccc3nc21,> 10 µM (inactive)
24,Cn1nnnc1SCCNCC#Cc1ccccc1,> 10 µM (inactive)
25,CN1OC(c2ccccc2)=C(CO)C1c1ccccc1 (stereo not drawn),> 10 µM (inactive)
26,O=C(CCl)N1c2ccccc2OCC1c1ccccc1 (stereo not drawn),9.75 µM
27,CCCCCOC(=O)CSc1nc2c(c(=O)[nH]c(=O)n2C)n1CCc1ccccc1,> 10 µM (inactive)

row,SMILES,EC50
1,Cc1ccc(C)c(N2CCN(S(=O)(=O)c3c(C)noc3/C=C/N(C)C)CC2)c1,> 10 µM (inactive)
2,O=CN(/C=C1\Sc2ccccc2C1=O)Cc1ccccc1,5.73 µM
3,O=C(O)c1c[nH]c(=S)n1-c1ccc(F)cc1,> 10 µM (inactive)
4,C=CCn1c(C)cc(C(=O)COc2ncnc3sccc23)c1C,9.94 µM
5,C=C(C(=O)c1ccccc1)C(CC(=O)c1ccccc1)c1ccccc1 (stereo not drawn),8.08 µM
6,COC(=O)C1=C(C(=O)OC)C(c2cc(Br)ccc2O)c2sc(=O)[nH]c2S1 (stereo not drawn),4.75 µM
7,CC(C)(C)OC(=O)[C@H]1[C@H](c2ccc([N+](=O)[O-])cc2)C2(C(=O)c3ccccc3C2=O)C2c3ccccc3C=NN21 (stereo partly drawn),8.16 µM
8,Cc1ccc(C(=O)c2no[n+]([O-])c2C(=O)c2ccc(C)cc2)cc1,> 10 µM (inactive)
9,O=c1c2ccccc2nc(-c2cccc(Cl)c2)n1O,< 0.078 µM
10,CCOc1ccc(/C=C/C(=O)c2c(O)c3ccccc3oc2=O)cc1,> 10 µM (inactive)
11,CC(C)C(C(=O)O)N1C(=O)/C(=C/c2cccn2C)SC1=S (stereo not drawn),8.05 µM
12,CC1(C)CC(=O)c2sc(NS(C)(=O)=O)nc2C1,> 10 µM (inactive)
13,O=C(O)CCCCCN1C(=O)/C(=C\c2ccncc2)SC1=S,> 10 µM (inactive)
14,O=S1(=O)C=C(Sc2nc3ccccc3s2)c2ccccc21,> 10 µM (inactive)
15,CC(C)c1ccc(C2=C(O)c3ccccc3C(=O)C2=O)cc1,> 10 µM (inactive)
16,C=C1C(=O)C=C2CN(C(=O)c3ccccc3)[C@@](Cc3ccc(F)cc3)(C(=O)OC)[C@@H]12,> 10 µM (inactive)
17,COc1ccc(C(=O)C(CN2CCOCC2)c2ccccc2)cc1F (stereo not drawn),4.62 µM
18,CCC(=NCCc1c(C)[nH]c2ccc(C)cc12)C1=C(O)CC(c2ccccc2)CC1=O (stereo not drawn),5.08 µM
19,CCSc1ccccc1C(=O)n1nnc2ccccc21,7.79 µM
20,Cc1ccc(NC(=O)C2C(=O)N(C)c3ccccc32)cc1 (stereo not drawn),> 10 µM (inactive)
21,COc1ccccc1N(CN1CCCC1=O)C(=O)c1c(F)cccc1F,> 10 µM (inactive)
22,Cc1ccccc1NC(=O)c1ccccc1,> 10 µM (inactive)
23,O=C(COc1ccc2ccccc2c1)Nc1cccc(C(=O)Nc2ccccc2C(=O)O)c1,8.35 µM
24,O=C1OC2(CCCCC2)OC(=O)C1=CNc1nc2ccccc2s1,> 10 µM (inactive)
25,CCCc1cc(=O)oc2cc(C)c(CN3CCCC3)c(O)c12,6.15 µM
26,CC(=O)Oc1ccc(N(C(C)=O)S(=O)(=O)c2ccc(C)c([N+](=O)[O-])c2)cc1,> 10 µM (inactive)
